From PubChem BioAssay
Sampled rows, rich in hits. Any-hit rate of the full collection: about 2.2%.
Mcl1-Bid inh – disrupts binding of human Mcl-1 to Bid peptide; Q07820; TR-FRET Mcl-1/Bid-Dy647 peptide binding, 1536-well; inhibition, % at 21.7 µM; 220,000 tested, 0.97% active;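 active means compounds that cut the binding signal by more than half at the single screening dose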;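 further: His-tagged Mcl-1 with europium anti-His antibody binding Bid BH3 peptide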
Target sequence (Q07820 whole entry, looked up): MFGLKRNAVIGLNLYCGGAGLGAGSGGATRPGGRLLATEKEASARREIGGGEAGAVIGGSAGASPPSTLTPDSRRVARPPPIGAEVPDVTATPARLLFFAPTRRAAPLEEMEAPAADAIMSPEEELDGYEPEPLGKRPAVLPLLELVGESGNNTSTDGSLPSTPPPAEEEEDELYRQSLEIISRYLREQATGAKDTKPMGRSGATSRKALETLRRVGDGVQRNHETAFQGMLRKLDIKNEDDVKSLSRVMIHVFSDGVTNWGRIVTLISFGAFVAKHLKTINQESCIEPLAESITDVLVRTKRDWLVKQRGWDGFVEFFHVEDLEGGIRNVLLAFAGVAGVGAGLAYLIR
Bim-Mcl-1 – inhibitors of Bim-Mcl-1 interaction, human | inhibition, % at 10 µM | Q07820 | Bead-based flow cytometry, Bim peptide-Mcl-1 binding | 190,000 tested, 0.1% active; in the data active means inhibition above about 40%
Mcl1-Noxa inh – disrupts binding of human Mcl-1 to Noxa peptide; Q07820; 220,000 tested, 1.5% active; inhibition, % at 21.7 µM; TR-FRET Mcl-1/Noxa peptide binding, 2 h;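 active means compounds that cut the protein-peptide binding signal by more than 50% relative to plate controls in a single-dose test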;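 further: His-tagged Mcl-1 with rhodamine Noxa BH3 peptide and terbium anti-His antibody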
EBV gp42 block – EBV gp42 inhibition; Q1HVG2; Fluorescence polarization binding assay, mP read-out; inhibition, % (tested at 21.74 µM); 220,000 tested, 0.42% active; in the data active means inhibition above about 50%
MCL1 BIM primary – MCL1-BIM-BH3 interaction inhibition (human). Q07820. GST-MCL1 / FITC-Bim-BH3 fluorescence polarization. inhibition, % at 10.9 µM. 320,000 tested, 0.68% active. AID 2057;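 active means inhibition above the mean inhibition of all tested compounds plus 3 SD, set per campaign, cut at about 40% in these data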;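 further: higher means more loss of mP so more displacement of Bim peptide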
RBBP9 inhibitor – human RBBP9 hydrolase inhibition; recombinant RBBP9, FP-Rh probe fluorescence polarization; inhibition, % at 7.94 µM; 220,000 tested, 0.2% active;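 active means inhibition above the campaign mean of all tested compounds plus 3 SD, cut at about 14% in these data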
Target sequence (O75884 whole entry, looked up): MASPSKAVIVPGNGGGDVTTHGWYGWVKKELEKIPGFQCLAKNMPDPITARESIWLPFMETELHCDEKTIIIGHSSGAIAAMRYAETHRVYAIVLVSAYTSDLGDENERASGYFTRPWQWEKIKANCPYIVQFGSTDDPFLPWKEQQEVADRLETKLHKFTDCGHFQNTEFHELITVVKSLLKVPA
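Assay system: recombinant human RBBP9; Reagent: Serine-hydrolase probe FP-Rh, 375 nM pre-mixing; Doses: 7.94 µM single dose, 0.794% DMSO; Incubation: 30 min then 45 min, 25 °C; Detection: fluorescence polarization (mP), excitation 525 nm, emission 598 nm; Evaluation: percent inhibition from mP, scaled between DMSO and no-protein wells.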
Hits are given with their value; 0 = inactive; - = no result given; + = active, no number; ! = not confirmed by another sample.

SMILES	Mcl1-Bid inh	Bim-Mcl-1	Mcl1-Noxa inh	EBV gp42 block	MCL1 BIM primary	RBBP9 inhibitor
O=C(CNC(=O)C12CC3CC(CC(C3)C1)C2)N/N=C\c1ccco1	-	-	-	-	0	-
COc1ccccc1CNC(=O)CC(NS(=O)(=O)c1ccc(C)cc1)c1ccco1 (configuration not stated)	92.2	0	0	0	0	0
CN(C)S(=O)(=O)c1ccc(C(=O)Nc2ccccc2C(=O)NCCCN2CCOCC2)cc1	-	-	-	-	0	-
O=C(NNC(=O)c1ccc(O)c(Cl)c1)c1cccc(S(=O)(=O)N2CCOCC2)c1	-	-	-	-	0	-
Cc1ccc(-c2cc(C(=O)Nc3ccc(S(=O)(=O)Nc4ncccn4)cc3)[nH]n2)c(O)c1C	0	-	56	0	0	0
C=C(C)C(=O)Nc1cccc(C2=NOC3(C2)C[C@@H](C(N)=O)N(C(=O)c2cc([N+](=O)[O-])cc([N+](=O)[O-])c2C)C3)c1 (some centres not stated)	0	-	74	0	0	-
COc1ccc(-c2nn(C)c(=O)c3ccccc23)cc1CNC(=O)NC1CCCCC1	62	0	0	0	0	0
COc1ccc(Cc2c(O)nc(SC)n(C(C)=O)c2=O)cc1	0	67	0	0	0	0
CCCC1=C(C(=O)OCC)C(c2sccc2C)n2ncnc2N1 (configuration not stated)	0	-	0	0	0	0
O=C(CSc1nnc(-c2ccco2)o1)c1ccccc1	0	0	0	0	0	0
N#C/C(=C/c1ccc(-c2cc([N+](=O)[O-])ccc2Cl)o1)C(N)=O	57	-	70	0	0	0
O=C(O)C/C(=C\c1cccc(NC(=O)c2ccccc2Cl)c1)c1nc2ccccc2s1	0	-	65	0	0	0
CCn1cc(C(=O)NCCCN(CC(C)C)CC(C)C)c(=O)c2cc(S(=O)(=O)N3CCOCC3)ccc21	-	-	-	-	0	-
COc1cccc(CCNC(=O)CCc2nnc(-c3cc(C)oc3C)o2)c1	-	-	-	-	0	-
O=C1CCNc2ccc(-c3ccccc3)cc21	0	0	0	+	0	0
Cc1ccc2occ(/C=N/NC(=O)c3ccccc3O)c(=O)c2c1	-	-	-	-	0	-
NC(=O)N1CCN(C(=O)c2ccco2)CC1	70	0	0	0	0	0
OCCN(CCO)c1ncnc2c1sc1nc(N3CCOCC3)c3c(c12)CCCC3	0	0	0	0	0	0
COc1cccc(C(=O)N2CCN(Cc3ccc(OC)cc3OC)CC2)c1	-	-	-	-	0	-
COc1ccc(-c2c(C#N)c(N)nc3sc(C(=O)c4ccc(C)cc4)c(N)c23)cc1	0	0	0	74.6	0	0
CCCOC(=O)c1cc(-c2ccc(/C=C3/C(=O)N(C)C(=O)C(C#N)=C3C)o2)ccc1Cl	-	-	-	-	0	0
O=C(NNC(=O)c1ccc(O)cc1O)c1ccc(Cl)cc1	56	0	0	0	0	0
O=C(CN1CCCCC1)Nc1nnc(-c2ccc([N+](=O)[O-])cc2)s1	0	0	69	0	0	0
CCc1nc2sc3ccccc3c(=O)c2c(=O)n1Cc1ccco1	0	0	0	0	0	0
Nc1cccc2[nH]c(C(F)(F)F)nc12	0	0	52	0	0	0
SMILES	Mcl1-Bid inh	Bim-Mcl-1	Mcl1-Noxa inh	EBV gp42 block	MCL1 BIM primary	RBBP9 inhibitor
Oc1ccc(/C=N/NC(=S)Nc2cccnc2)cc1O	0	0	59	0	47	0
Cc1ccc(/C=C/C2=Cc3c(sc(NC(=O)CSc4n[nH]c(N)n4)c3C#N)C(C)(C)C2)o1	0	0	96.9	76.8	60.7	0
Cc1ncc(CO)c(/C=N/NC(=S)Nc2cccc(Cl)c2)c1O	0	0	0	0	0	0
CCOC(=O)N1CCN(C(=O)c2cn(C)c3ccc(S(=O)(=O)N(C)C4CCCCC4)cc3c2=O)CC1	-	-	-	-	0	-
O=C(CSc1nc2ccccc2n1CCc1ccccc1)N1CCOCC1	0	0	0	0	0	0
CC1CN(S(=O)(=O)c2ccc(CN3C(=O)c4cccnc4C3=O)cc2)c2ccccc2O1 (configuration not stated)	-	-	-	-	0	-
Cc1c(C#N)c2ncnc(-c3ccccc3)c2n1-c1ccccc1	0	0	0	60	0	0
Cc1ccc(OCC(=O)Nc2ccccc2C(=O)N2CCCC2)cc1	-	-	-	-	0	-
CC1=CC(=O)C=C(C)C1=NOC(=O)c1cccc([N+](=O)[O-])c1	0	0	53	0	0	0
COc1cccc(-c2csc(N3CCN(C(=S)Nc4ccccc4Cl)CC3)n2)c1	0	0	0	0	0	0
Nc1ccc(C(=O)Nc2ccc(Nc3ccncc3)cc2)cc1	0	-	0	0	0	0
O=S(=O)(c1cccs1)N1CCC2(CC1)OCCN2S(=O)(=O)c1ccccc1	-	-	-	-	0	-
COC(=O)/C=C/c1ccc(OC(=O)c2ccncc2)cc1	0	0	0	0	0	0
CCCCn1c(=O)cc(C)n(-c2ccccc2)c1=O	-	-	-	-	0	-
CCC(C)(C)n1nnnc1C(c1cccc(C#N)c1)N1CCN(c2cccc(C)c2C)CC1 (configuration not stated)	0	0	70	0	0	0
COc1ccc(/C=C2/SC(=S)N(NS(=O)(=O)c3ccccc3)C2=O)cc1	-	-	-	-	0	-
Cc1ccc(Oc2nc3ccccc3n3cccc23)cc1	0	0	0	0	0	0
CC1Cc2ccccc2N1C(=O)CN1CCC(n2nnc3cc(C(F)(F)F)ccc32)CC1 (configuration not stated)	0	0	0	100	0	0
CCN(CC)CCOC(=O)c1ccc(N/C=C(/C#N)c2nc(-c3ccc(OC)cc3)cs2)cc1	0	-	0	0	0	0
COc1cc(/C=N\Nc2nc(-c3ccc(C)cc3)c(NC(C)=O)s2)ccc1O	0	-	83	0	0	0
O=C1NCCCC2c3cc(O)c4ccccc4c3OC12N1CCCCC1 (configuration not stated)	0	0	78.2	0	56.6	0
CCn1c(-c2cccc(Br)c2)n[nH]c1=S	97	0	0	0	0	0
Cc1ccc(-n2c3c(c(=O)[nH]c2=O)C(NS(=O)(=O)c2ccc(Cl)cc2)(C(F)(F)F)C(=O)N3)cc1 (configuration not stated)	0	0	54	0	0	0
Cc1ccc([N+](=O)[O-])cc1N=Nc1c(C)[nH]n(C(N)=S)c1=O	-	-	-	-	0	-
O=C(/C=C/c1ccccc1)N(Cc1cccc(Cl)c1)C1CCS(=O)(=O)C1 (configuration not stated)	0	-	0	0	0	0
O=C(O)c1ccc(CNC(=O)c2ccc3c(c2)OCCO3)cc1	-	-	-	-	0	-
Nc1[nH]c(=O)ncc1F	57!	0	0	0	0	0
NC(=O)[C@@H]1CCCN1Cc1c(C(=O)N2CCc3ccccc3C2)nc2ccc(Cl)cn12	-	-	-	-	43.2	-
COc1ccc(C(=O)c2sc3nc(C)cc(-c4cccs4)c3c2N)cc1	0	0	0	102	-	0
CCCC1=C(C(=O)OCC)C(c2ccc(O)cc2)n2ncnc2N1 (configuration not stated)	0	0	67	0	0	0
